We go through six compounds from ChEMBL document CHEMBL4371078, “N-Naphthoyl-substituted indole thio-barbituric acid analogs inhibit the helicase activity of the hepatitis C virus NS3” (Bioorg Med Chem Lett, 2019).

The structures appear in SMILES notation. Active and inactive are the calls of the source. The calls are words filed in the database; no cut-off is given here.

The test system of assay [1] is Hepatitis C virus subtype 1b. Kind of assay: Inhibition of recombinant full length HCV genotype 1b NS3 helicase activity assessed as reduction in 5'-FAM labeled dsDNA substrate unwinding at 30 uM preincubated for 10 mins followed by MgCl2/ATP addition and measured after 30 mins by real-time fluorescence assay. Summed up:
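96-well real-time unwinding of a fluorescently labelled duplex DNA by full-length recombinant NS3 with saturating ATP and Mg2+. Read-out was the increase in FAM fluorescence. Compounds were tested at 30 µM in 5% DMSO. Unwinding rates were normalized to DMSO controls. Values are the mean ± standard deviation of triplicate measurements.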

Assay [2] deals with Hepatitis C virus subtype 1b. Kind of assay: Inhibition of polyU RNA-stimulated recombinant full length HCV genotype 1b NS3 ATPase activity assessed as Km for substrate at 25 uM in presence of 5 mM ATP measured for 1 min by pyruvate kinase/ lactate dehydrogenase enzyme coupled spectrophotometric method (reference value: 0.41 mM).
In assay [3] the test system is Hepatitis C virus subtype 1b. Put plainly: Inhibition of recombinant full length HCV genotype 1b NS3 helicase activity assessed as reduction in radiolabeled 38 bp dsRNA substrate unwinding by measuring unwinding rate constant at 25 uM preincubated for 20 mins followed by MgCl2/ATP addition and measured up to 4 mins by PAGE based phosphor imaging analysis (reference value: 1.84 +/- 0.19 /min). Summed up:
(§1)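 Polyacrylamide gel unwinding of a radiolabelled 38 bp duplex RNA by recombinant NS3 with compound at 25 µM. Radioactivity at time points from triplicate experiments was averaged and fit to a single exponential to give rate constants.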

Assay [4] deals with Hepatitis C virus subtype 1b. Kind of assay: Inhibition of recombinant full length HCV genotype 1b NS3 helicase activity assessed as reduction in radiolabeled 38 bp dsRNA substrate unwinding t 25 uM preincubated for 20 mins followed by MgCl2/ATP addition and measured up to 4 mins by PAGE based phosphor imaging analysis relative to control. Summed up:
as §1

Assay [5] can be described thus: Inhibition of recombinant full length HCV genotype 1b NS3 interaction with 3'-FAM labeled ssDNA assessed as Kd for NS3-ssDNA complex at 25 uM by fluorescence polarization assay (reference value: 3.3 +/- 0.2 nM). More on the design: species or system Hepatitis C virus subtype 1b. Background: Fluorescence polarisation rises when a labelled molecule tumbles more slowly, as on binding a larger partner.

In assay [6] the test system is Hepacivirus hominis. Kind of assay: Inhibition of HCV NS3/4A protease activity at 25 uM using Ac-Asp-Glu-Asp-EDANS-Glu-Glu-Abu-L-Lactoyl-Ser-Lys DABCYL-NH2 as substrate measured for 30 mins by fluorescence assay. In outline: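 NS3–4A protease activity read by fluorescence of the internally quenched EDANS/DABCYL peptide after cleavage. Compounds were tested at 25 µM, with telaprevir at 10 µM as the positive control. Activities were normalized. Values are the mean ± standard deviation of triplicate measurements.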

In assay [7] the test system is Hepatitis C virus subtype 1b. Kind of assay: Inhibition of polyU RNA-stimulated recombinant full length HCV genotype 1b NS3 ATPase activity assessed as Kcat for substrate at 25 uM in presence of 5 mM ATP measured for 1 min by pyruvate kinase/ lactate dehydrogenase enzyme coupled spectrophotometric method (reference value: 68 /s).
In assay [8] the test system is Hepatitis C virus subtype 1b. Put plainly: Inhibition of recombinant full length HCV genotype 1b NS3 helicase activity assessed as reduction in radiolabeled dsDNA substrate unwinding by measuring unwinding rate constant at 25 uM preincubated for 5 mins followed by MgCl2/ATP addition and measured up to 50 mins by PAGE based phosphor imaging analysis (reference value: 0.039 +/- 0.002 /min). In outline:
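Gel-based unwinding of 2 nM radiolabelled duplex DNA by 100 nM recombinant NS3 with excess ATP. Compound was present at 25 µM. Unwound fraction was quantified at time points and fit to a single exponential for the rate constant. Triplicate experiments were averaged.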

The subject of assay [9] is Hepatitis C virus subtype 1b. Kind of assay: (§2) Inhibition of recombinant full length HCV genotype 1b NS3 helicase activity assessed as reduction in 5'-FAM labeled dsDNA substrate unwinding preincubated for 10 mins followed by MgCl2/ATP addition and measured after 30 mins by real-time fluorescence assay. In outline: (§3)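 Real-time plate unwinding of a FAM-labelled duplex DNA by full-length recombinant NS3 with saturating ATP and Mg2+, read as the fluorescence increase. Compounds were dosed over a range to derive an IC50.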

Assay [10] can be described thus: as §2. More on the design: species or system Hepatitis C virus subtype 1b. Summed up: as §3
Assay [11] concerns Hepacivirus hominis. Kind of assay: Inhibition of HCV NS3/4A protease activity at 10 uM using Ac-Asp-Glu-Asp-EDANS-Glu-Glu-Abu-L-Lactoyl-Ser-Lys DABCYL-NH2 as substrate measured for 30 mins by fluorescence assay relative to control. In outline:
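Recombinant HCV NS3–4A with full protease activity, incubated with the internally quenched EDANS/DABCYL peptide substrate; cleavage read as the rise in fluorescence. Activities were normalized to control and given as mean ± standard deviation of triplicate measurements.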

Usually inhibition stands for the share of the control response that was lost under treatment. For the compound `O=C1NC(=S)NC(=O)C1=Cc1cn(C(=O)c2cccc3ccccc23)c2ccc(Cl)cc12`, in [1], the inhibition entry is “inactive”.
The Km is the substrate concentration at which the rate is half of its maximum. The term Kd denotes the constant that tells how readily two partners part at equilibrium. For orientation: kcat means the number of substrate molecules converted per active site and unit of time at saturation. As a reminder, the IC50 is the midpoint of a concentration-inhibition curve. Regarding `O=C1NC(=S)NC(=O)C1=Cc1cn(C(=O)c2ccc3ccccc3c2)c2ccccc12`, the Michaelis constant (Km) in assay [2] is 480 µM. The K in assay [3] is 1.81 min⁻¹; in assay [8], 0.018 min⁻¹. In addition, the inhibition is 50% in assay [4] and “Dose-dependent effect” in [9]. In addition, the Kd in assay [5] turned out to be 0.0031 µM. In addition, the inhibition entry with Hepacivirus hominis [6] is “inactive”. Moreover, in assay [7], the turnover number (kcat) amounted to 65.3 s⁻¹. Moreover, in assay [1], the inhibition entry was “Active”. The IC50 in assay [10] is 21.6 µM.
Turning to `COc1ccc2c(c1)c(C=C1C(=O)NC(=S)NC1=O)cn2C(=O)c1ccc2ccccc2c1`, in [2], the Km was determined as 1000 µM. Besides, the K in assay [3] was determined as 2.38 min⁻¹; in assay [8], 0.021 min⁻¹. Also, the values for the inhibition in assay [4] and in [9] were 50% and “Dose-dependent effect”, respectively. Besides, the dissociation constant (Kd) in assay [5] worked out at 0.0028 µM. For the same compound, the inhibition entry with Hepacivirus hominis [6] was “inactive”. Also, the catalytic constant (kcat) in [7] amounted to 73 s⁻¹. Also, the inhibition entry in assay [1] was “Active”. The concentration for half-maximal inhibition (IC50) in assay [10] was 21.4 µM.
For the compound `CCC[C@H](NC(=O)[C@@H]1[C@H]2CCC[C@H]2CN1C(=O)[C@@H](NC(=O)[C@@H](NC(=O)c1cnccn1)C1CCCCC1)C(C)(C)C)C(=O)C(=O)NC1CC1`, the inhibition in the assay with Hepacivirus hominis [11] was determined as 85%.
On to `O=C1NC(=S)NC(=O)C1=Cc1cn(C(=O)c2ccc3ccccc3c2)c2ccc(Cl)cc12`, for which the inhibition entry in assay [1] is “inactive”.
`COc1ccc2c(c1)c(C=C1C(=O)NC(=S)NC1=O)cn2C(=O)c1cccc2ccccc12`: the Michaelis constant (Km) in assay [2] turned out to be 860 µM. Moreover, the K is 2.14 min⁻¹ in [3] and 0.024 min⁻¹ in assay [8]. Further, the values for the inhibition in assay [4] and in assay [9] were 50% and “Dose-dependent effect”, respectively. For the same compound, the dissociation constant Kd in [5] stood at 0.0057 µM. Moreover, the inhibition result in the assay on Hepacivirus hominis [6] is “inactive”. For the same compound, the kcat in assay [7] worked out at 68.7 s⁻¹. Besides, the inhibition result in assay [1] was “Active”. In addition, in assay [10], the 50% inhibitory concentration (IC50) stood at 23.5 µM.
